# Assay results as given in PMC6614152 (Clinical Pharmacokinetics, 2019).
# Where “and” joins values, the source holds several entries; their conditions need not be identical. Equal entries are not always repeated. Entries after “also recorded” stand apart in the source; their conditions may differ. Where two headings read alike, the source gives them in different places.
# Tests used:
# [1] = cited from earlier work
# CYP2D6 = settings: in vitro data; cited from earlier work
# [2] = Population pharmacokinetic analysis; assay type: in vivo, humans
# Summary of the method: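 Nonlinear mixed-effects model (FOCEI) fitted to 29,372 plasma concentrations from 4170 healthy and RA subjects across 12 studies (IR 1–48 mg, ER 7.5–30 mg), quantified by LC-MS/MS. Two-compartment structure: IR first-order absorption with lag time, ER mixed zero/first-order absorption with lag time, linear elimination; combined additive/proportional residual error. Below-LLOQ values were set to LLOQ/2, with later post-dose ones censored. Co-medications were time-varying covariates. Checked by VPC (400 replicates) and ER pcVPC.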
# CYP3A = settings: strong CYP3A inhibitor ketoconazole; cited from earlier work
# JAK1 = settings: in vitro cellular assays; cited from earlier work
# [3] = assay type: in vivo, humans
# [4] = cited from earlier work; remark: listed apart in the source
# moderate to severe RA = settings: monotherapy or in combination with csDMARDs; cited from earlier work
# [5] = final model, population estimate (%RSE), outliers excluded
# [6] = healthy subjects, ER formulation, population estimate
# [7] = RA subjects with bodyweight < 60 kg, steady state, simulated
# [8] = RA subjects with bodyweight > 100 kg, steady state, simulated
smiles,measurement,setting,value
"CC[C@@H]1CN(C(=O)NCC(F)(F)F)C[C@@H]1c1cnc2cnc3[nH]ccc3n12 [upadacitinib, Upadacitinib]",functional half-life,[1]; IR formulation,3 to 4 h
same,time at which peak plasma concentrations (Cmax) were reached,[1]; after ER dosing,2 to 4 h
same,time at which peak plasma concentrations (Cmax) were reached,[1]; after IR dosing,1 to 2 h
same,Cmax and Cmin of ER 15 and 30 mg once daily versus IR 6 mg and 12 mg twice daily,[1],comparable
same,daily AUC of ER 15 and 30 mg once daily versus IR 6 mg and 12 mg twice daily,[1],equivalent
same,terminal half-life,[1]; following administration of the IR or ER formulations,6 to 16 h
same,upadacitinib dose eliminated unchanged in urine (renal pathway),[1]; phase I study,Approximately 20%
same,linearity of pharmacokinetics,[1]; range of doses evaluated in phase I and II studies,linear pharmacokinetics
same,contribution of CYP2D6 to upadacitinib metabolism,CYP2D6,potential minor contribution
same,time-dependent change in upadacitinib clearance with continued treatment,[2]; CWRES versus time,no time-dependent change
same,dose proportionality of bioavailability,[2]; ER dose range of 7.5-30 mg,dose-proportional
same,effect of pH-modifying medications on upadacitinib absorption from the ER formulation,[2]; ER formulation,no effect
same,Bioavailability of the extended-release formulation relative to the immediate-release formulation,[2]; [5],76.2% and 76%
same,ISV on CL/F in phase I,[2]; [5],21%
same,ISV on CL/F in phase II/III,[2]; [5],37%
same,ISV on Vc/F in phase I,[2]; [5],24%
same,ISV on Vc/F in phase II/III,[2]; [5],53%
same,apparent oral clearance,[2]; [6],53.7 L/h
same,steady-state volume of distribution (sum of the central and peripheral volume of distribution),[2]; [6],294 L
same,correlation of baseline hsCRP with upadacitinib clearance,[2]; in vivo,not correlated
same,effect of methotrexate on upadacitinib pharmacokinetics,[2]; in vivo,not affect
same,effect of pH-modifying agents on upadacitinib pharmacokinetics,[2]; in vivo,not affect
same,effects of bodyweight and mild or moderate renal impairment on upadacitinib exposures,[2]; in vivo,statistically significant but non-clinically relevant effects; also recorded: Bodyweight and mild or moderate renal impairment had statistically significant but non-clinically relevant effects on upadacitinib exposures
same,higher estimated upadacitinib AUC in RA subjects compared with healthy subjects,[2]; in vivo,33%
same,lower upadacitinib clearance in RA subjects compared with healthy subjects,[2]; in vivo,25%
same,increase in upadacitinib exposures with ketoconazole,CYP3A,approximately 75%
same,selectivity for JAK1 over JAK2,JAK1,approximately 60 fold
same,selectivity for JAK1 over JAK3,JAK1,more than 100 fold
same,AUC higher relative to subjects with a bodyweight of 60-100 kg,[3]; [7],5%
same,Cmax higher compared with subjects with a bodyweight of 60-100 kg,[3]; [7],18%
same,AUC lower relative to subjects with a bodyweight of 60-100 kg,[3]; [8],5%
same,Cmax lower compared with subjects with a bodyweight of 60-100 kg,[3]; [8],18%
same,AUC higher compared with RA subjects with normal renal function,[3]; RA subjects with moderate renal impairment (CrCl 30 to < 60 mL/min),26%
same,effect of CYP2D6 metabolic phenotype on apparent oral clearance,[4],no effect
same,typical oral clearance in RA patients lower compared with healthy subjects,[4],24%
same,clinical signs and symptoms in subjects with moderate to severe RA compared with placebo or active comparators,moderate to severe RA,rapid and significant improvements; also recorded: significantly improved
